This is an account of results in ChEMBL document CHEMBL1136045, “Synthesis, in vitro receptor binding, and in vivo evaluation of fluorescein and carbocyanine peptide-based optical contrast agents” (J Med Chem, 2002).

Usually IC50 stands for the concentration needed to halve the response being measured. High values mean a need for much substance, low ones inhibition by little substance.

This test concerns the target Somatostatin receptor. Description: In vitro binding affinity of [111In]DTPA-[Y3]-octreotate to somatostatin receptor in the rat pancreatic tumor cell line, […]. The gist of the method: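 Competition binding on CA20948 rat pancreatic cell membranes with the tracer [111In]-DTPA-[Y3]-octreotate and increasing concentrations of unlabeled competitor. Incubation 90 min at room temperature, then filtration and buffer washes. Filter-bound radioactivity was gamma-counted, and IC50 came from a four-parameter curve fit. Specific activity of the radiolabeled peptide was >1400 Ci/mmol.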
With `C[C@@H](O)[C@H](NC(=O)[C@H]1CSSC[C@H](NC(=O)[C@@H](Cc2ccccc2)NC(=O)CNC(=O)[C@H](CO)NC(=O)CNC(=S)Nc2ccc3c(c2)C(=O)OC32c3ccc(O)cc3Oc3cc(O)ccc32)C(=O)N[C@@H](Cc2ccc(O)cc2)C(=O)N[C@H](Cc2c[nH]c3ccccc23)C(=O)N[C@@H](CCCCN)C(=O)N[C@H]([C@@H](C)O)C(=O)N1)C(=O)O`, the IC50 is 285.2 nM. As to `C[C@@H](O)[C@H](NC(=O)[C@H]1CSSC[C@H](NC(=O)[C@H](N)Cc2ccccc2)C(=O)N[C@@H](Cc2ccc(O)cc2)C(=O)N[C@H](Cc2c[nH]c3ccccc23)C(=O)N[C@@H](CCCCN)C(=O)N[C@H]([C@@H](C)O)C(=O)N1)C(=O)O`, the IC50 is on record as 0.6 nM.

On to `C[C@@H](O)[C@@H](CO)NC(=O)[C@H]1CSSC[C@H](NC(=O)[C@H](N)Cc2ccccc2)C(=O)N[C@@H](Cc2ccc(O)cc2)C(=O)N[C@H](Cc2c[nH]c3ccccc23)C(=O)N[C@@H](CCCCN)C(=O)N[C@H]([C@@H](C)O)C(=O)N1`, for which the IC50 was determined as 0.4 nM. `C[C@@H](O)[C@H](NC(=O)[C@H]1CSSC[C@H](NC(=O)[C@@H](Cc2ccccc2)/N=C(/S)Nc2ccc3c(c2)C(=O)OC32c3ccc(O)cc3Oc3cc(O)ccc32)C(=O)N[C@@H](Cc2ccc(O)cc2)C(=O)N[C@H](Cc2c[nH]c3ccccc23)C(=O)N[C@@H](CCCCN)C(=O)N[C@H]([C@@H](C)O)C(=O)N1)C(=O)O` returned an IC50 of 9.9 nM. In turn, `C[C@@H](O)[C@H](NC(=O)[C@H]1CSSC[C@H](NC(=O)[C@@H](Cc2ccccc2)NC(=O)C(CCCC/N=C(\S)Nc2ccc3c(c2)C(=O)OC32c3ccc(O)cc3Oc3cc(O)ccc32)NC(=O)CN(CCN(CCN(CC(=O)O)CC(=O)O)CC(=O)O)CC(=O)O)C(=O)N[C@@H](Cc2ccc(O)cc2)C(=O)N[C@H](Cc2c[nH]c3ccccc23)C(=O)N[C@@H](CCCCN)C(=O)N[C@H]([C@@H](C)O)C(=O)N1)C(=O)O` (stereo partly specified) gave a half-inhibitory concentration (IC50) of 10.3 nM. In turn, `C[C@@H](O)[C@H](NC(=O)[C@H]1CSSC[C@H](NC(=O)[C@@H](Cc2ccccc2)NC(=O)C(CCCCNC(=O)CN(CCN(CCN(CC(=O)O)CC(=O)O)CC(=O)O)CC(=O)O)/N=C(\S)Nc2ccc3c(c2)C(=O)OC32c3ccc(O)cc3Oc3cc(O)ccc32)C(=O)N[C@@H](Cc2ccc(O)cc2)C(=O)N[C@H](Cc2c[nH]c3ccccc23)C(=O)N[C@@H](CCCCN)C(=O)N[C@H]([C@@H](C)O)C(=O)N1)C(=O)O` (stereo partly specified) showed an IC50 of 71.3 nM. The value for `C[C@@H](O)[C@H](NC(=O)[C@H]1CSSC[C@H](NC(=O)[C@@H](Cc2ccccc2)NC(=O)CC/N=C(\S)Nc2ccc3c(c2)C(=O)OC32c3ccc(O)cc3Oc3cc(O)ccc32)C(=O)N[C@@H](Cc2ccc(O)cc2)C(=O)N[C@H](Cc2c[nH]c3ccccc23)C(=O)N[C@@H](CCCCN)C(=O)N[C@H]([C@@H](C)O)C(=O)N1)C(=O)O` was greater than 1000 nM; that for `C[C@@H](O)[C@H](NC(=O)[C@H]1CSSC[C@H](NC(=O)[C@@H](Cc2ccccc2)NC(=O)CN(CCN(CCN(CC(=O)O)CC(=O)O)CC(=O)O)CC(=O)O)C(=O)N[C@@H](Cc2ccc(O)cc2)C(=O)N[C@H](Cc2c[nH]c3ccccc23)C(=O)N[C@@H](CCCCN)C(=O)N[C@H]([C@@H](C)O)C(=O)N1)C(=O)O` was 1.9 nM; that for `C[C@@H](O)[C@H](NC(=O)[C@H]1CSSC[C@H](NC(=O)[C@@H](Cc2ccccc2)NC(=O)C(CCCCN)/N=C(\S)Nc2ccc3c(c2)C(=O)OC32c3ccc(O)cc3Oc3cc(O)ccc32)C(=O)N[C@@H](Cc2ccc(O)cc2)C(=O)N[C@H](Cc2c[nH]c3ccccc23)C(=O)N[C@@H](CCCCN)C(=O)N[C@H]([C@@H](C)O)C(=O)N1)C(=O)O` (stereo partly specified) was 6.4 nM. Next, `C[C@@H](O)[C@H](NC(=O)[C@H]1CSSC[C@H](NC(=O)[C@@H](Cc2ccccc2)NC(=O)C(N)CCCC/N=C(\S)Nc2ccc3c(c2)C(=O)OC32c3ccc(O)cc3Oc3cc(O)ccc32)C(=O)N[C@@H](Cc2ccc(O)cc2)C(=O)N[C@H](Cc2c[nH]c3ccccc23)C(=O)N[C@@H](CCCCN)C(=O)N[C@H]([C@@H](C)O)C(=O)N1)C(=O)O` (stereo partly specified): 187.8 nM; `C[C@@H](O)[C@H](NC(=O)[C@H]1CSSC[C@H](NC(=O)[C@@H](Cc2ccccc2)NC(=O)C(CCCC/N=C(/S)Nc2ccc3c(c2)C(=O)OC32c3ccc(O)cc3Oc3cc(O)ccc32)NC(=O)CN2CCN(CC(=O)O)CCN(CC(=O)O)CCN(CC(=O)O)CC2)C(=O)N[C@@H](Cc2ccc(O)cc2)C(=O)N[C@H](Cc2c[nH]c3ccccc23)C(=O)N[C@@H](CCCCN)C(=O)N[C@H]([C@@H](C)O)C(=O)N1)C(=O)O` (stereo partly specified): 10.3 nM.
